Results reported in ChEMBL document CHEMBL3351637 (Eur J Med Chem, 2014).
Active and inactive are the calls of the source. The calls are words filed in the database; no cut-off is given here.

Assays:
MCF7 [1] = assay: Cytotoxicity against human MCF7 cells after 48 hrs by SRB assay; type: functional, cell-based; details: MCF7, 48 h
Outline: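 Nanoassemblies diluted in culture medium and added at various concentrations for 48 h at 37°C/5% CO₂. Survival % vs untreated control; run thrice in triplicate; IC50 from dose–effect curves.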

[2] = Stability in human serum at 37 degC assessed as ratio of HPLC area of peaks corresponding to intact compound at time zero at 2 mg/ml measured after 48 hrs; type: ADME, cell-free; details: read-out: Stability
[3] = Stability of the compound assessed as compound mean nano particles size diluted with water at 2 mg/ml measured after 3 months at 5 degC by quasi-elastic light scattering method; type: physicochemical; details: buffer, 2191.5 h
Outline: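 Nanoassemblies made by nanoprecipitation in water as 2 mg/mL dispersions, stored at 5°C. Size checked after three months on samples diluted with water, by light scattering.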

MCF7 [4] = assay: Cytotoxicity against human MCF7 cells in presence of 10 mM DTT after 48 hrs by SRB assay; type: functional, cell-based; details: MCF7, 48 h
[5] = Stability of the compound in water assessed as compound mean nano particles size at 2 mg/ml by quasi-elastic light scattering method; type: physicochemical; details: buffer
Outline: (§1)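 Nanoassemblies formed by solvent displacement into water, 10 mM buffers (citrate or acetate pH 4.5, phosphate pH 7.5, borate or carbonate pH 10.2) or 100 mM NaCl, final 2 mg/mL. Mean diameter by quasi-elastic light scattering at 90° and 25°C, on samples diluted 1:20 in water; each value the average of five measurements.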

[6] = Stability of the compound in pH 4.5 acetate buffer assessed as compound mean nano particles size at 2 mg/ml by quasi-elastic light scattering method; type: physicochemical; outline: as §1
[7] = Stability in pH 9 borate buffer; type: physicochemical
[8] = Stability of the compound in presence of 100 mM NaCl assessed as compound mean nano particles size at 2 mg/ml by quasi-elastic light scattering method; type: physicochemical; outline: as §1
[9] = Stability of the compound in pH 10.2 carbonate buffer assessed as compound mean nano particles size at 2 mg/ml by quasi-elastic light scattering method; type: physicochemical; outline: as §1
[10] = Stability of the compound in pH 7.5 phosphate buffer assessed as compound mean nano particles size at 2 mg/ml by quasi-elastic light scattering method; type: physicochemical; outline: as §1
[11] = Stability of the compound in pH 10.2 borate buffer assessed as compound mean nano particles size at 2 mg/ml by quasi-elastic light scattering method; type: physicochemical; outline: as §1
[12] = Stability of the compound in pH 4.5 citrate buffer assessed as compound mean nano particles size at 2 mg/ml by quasi-elastic light scattering method; type: physicochemical; outline: as §1
A549 [13] = assay: Binding affinity to microtubule in human A549 cells at 200 ug/mL incubated for 1 hr by alpha-tubulin staining based fluorescence microscopy; type: cell-based
Outline: (§2)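 A549 cells seeded on glass coverslips at 50000 cells/ml, grown 24 h, then exposed 1 h to 200 µg/ml conjugate or parent drug. Fixed and permeabilized in methanol at -20°C for 6 min, blocked in PBS + 5% BSA, stained with anti-α-tubulin (1:500, 1 h, 37°C), Alexa568 secondary and DAPI nuclei, then imaged by fluorescence microscopy at 63x.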

A549 [14] = assay: Inhibition of microtubule bundle formation in human A549 cells assessed as cell detachment at 200 ug/mL incubated for 1 hr by alpha-tubulin staining based fluorescence microscopy; outline: as §2
A549 [15] = assay: Inhibition of microtubule bundle formation in human A549 cells assessed as cell shrinking at 200 ug/mL incubated for 1 hr by alpha-tubulin staining based fluorescence microscopy; outline: as §2
A549 [16] = assay: Cytotoxicity against human A549 cells after 48 hrs by SRB assay; type: functional, cell-based; details: A549, 48 h
A549 [17] = assay: Induction of microtubule bundling in human A549 cells at 200 ug/mL incubated for 1 hr by alpha-tubulin staining based fluorescence microscopy; type: cell-based
Outline: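 A549 cells grown in E-MEM with 10% FBS, 2 mM L-glutamine, penicillin and non-essential amino acids at 37°C, 5% CO2. Seeded at 50000 cells/ml on glass coverslips, exposed after 24 h. Then fixed and permeabilized in methanol at -20°C for 6 min and blocked in PBS+5% BSA. Stained with anti-α-tubulin (1:500), Alexa568 secondary and DAPI, and imaged by fluorescence microscopy.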

| Structure (SMILES) | IC50 (MCF7 [1]) | remaining at 48 h, 2 mg/ml [2] | Stability [3] | IC50 (MCF7 [4]) | Stability [5] | Stability [6] | Stability [7] | Stability [8] | Stability [9] | Stability [10] | Stability [11] | Stability [12] | Activity (A549 [13]) | inhibition (A549 [14]) | inhibition (A549 [15]) | IC50 (A549 [16]) | Activity (A549 [17]) |
| --- | --- | --- | --- | --- | --- | --- | --- | --- | --- | --- | --- | --- | --- | --- | --- | --- | --- |
| CC(=O)O[C@H]1C(=O)[C@@]2(C)[C@H]([C@H](OC(=O)c3ccccc3)[C@]3(O)C[C@H](OC(=O)[C@H](OC(=O)OCC/C(C)=C/CC/C(C)=C/CC/C=C(\C)CC/C=C(\C)CCC=C(C)C)[C@@H](NC(=O)c4ccccc4)c4ccccc4)C(C)=C1C3(C)C)[C@]1(OC(C)=O)CO[C@@H]1C[C@@H]2O | 9100 nM | 94% | 181.1 nm | 8700 nM | – | – | – | – | – | – | – | – | – | – | – | – | – |
| COc1cc([C@@H]2c3cc4c(cc3[C@H](OC(=O)CCCCCCCCC(=O)OCCC/C(C)=C/CC/C(C)=C/CC/C=C(\C)CC/C=C(\C)CCC=C(C)C)[C@H]3COC(=O)[C@H]23)OCO4)cc(OC)c1OC | 106000 nM | 82% | 210.5 nm | 111000 nM | 180.5 nm | 287.5 nm | Stable | 720.3 nm | 315 nm | 193.5 nm | 211.3 nm | 629.2 nm | – | – | – | – | – |
| CC(=O)O[C@H]1C(=O)[C@@]2(C)[C@H]([C@H](OC(=O)c3ccccc3)[C@]3(O)C[C@H](OC(=O)[C@H](OC(=O)CCCSSCCCC(=O)OCCC/C(C)=C/CC/C(C)=C/CC/C=C(\C)CC/C=C(\C)CCC=C(C)C)[C@@H](NC(=O)c4ccccc4)c4ccccc4)C(C)=C1C3(C)C)[C@]1(OC(C)=O)CO[C@@H]1C[C@@H]2O | 60 nM | 93% | 106.5 nm | 3 nM | 100.8 nm | > 2 um | – | > 2 um | 723.3 nm | 162.4 nm | 181.7 nm | 462.4 nm | Active | Active | Active | 490 nM | – |
| C/C(=C\c1csc(C)n1)[C@@H]1C[C@@H]2O[C@@H]2CCC[C@H](C)[C@H](O)[C@@H](C)C(=O)C(C)(C)[C@@H](O)CC(=O)O1 [EPOTHILONE A] | 0.9 nM | – | – | 0.8 nM | – | – | – | – | – | – | – | – | – | Active | Active | > 5000 nM | Active |
| CC(=O)O[C@H]1C(=O)[C@@]2(C)[C@H]([C@H](OC(=O)c3ccccc3)[C@]3(O)C[C@H](OC(=O)[C@H](OC(=O)CCCCCCCCC(=O)OCCC/C(C)=C/CC/C(C)=C/CC/C=C(\C)CC/C=C(\C)CCC=C(C)C)[C@@H](NC(=O)c4ccccc4)c4ccccc4)C(C)=C1C3(C)C)[C@]1(OC(C)=O)CO[C@@H]1C[C@@H]2O | 1210 nM | 95% | 110.5 nm | 1530 nM | 107.9 nm | > 2 um | Stable | > 2 um | 635.9 nm | 125.6 nm | 161.4 nm | 391.2 nm | – | – | – | – | – |
| CC[C@@]1(OC(=O)CCCSSCCCC(=O)OCCC/C(C)=C/CC/C(C)=C/CC/C=C(\C)CC/C=C(\C)CCC=C(C)C)C(=O)OCc2c1cc1n(c2=O)Cc2cc3ccccc3nc2-1 | 8600 nM | 70% | 210.2 nm | 800 nM | 195.3 nm | 224.3 nm | – | 339.7 nm | 250.6 nm | 198.9 nm | 160.3 nm | 376.4 nm | – | – | – | > 5000 nM | – |
| CC[C@@]1(O)C(=O)OCc2c1cc1n(c2=O)Cc2cc3ccccc3nc2-1 [CAMPTOTHECIN] | 0.5 nM | – | – | 3 nM | – | – | – | – | – | – | – | – | – | – | – | 1300 nM | – |
| COc1cc([C@@H]2c3cc4c(cc3[C@H](OC(=O)CCCSSCCCC(=O)OCCC/C(C)=C/CC/C(C)=C/CC/C=C(\C)CC/C=C(\C)CCC=C(C)C)[C@H]3COC(=O)[C@H]23)OCO4)cc(OC)c1OC | 400 nM | 52% | 215.3 nm | 60 nM | 185.9 nm | 275.9 nm | – | 676 nm | 242.9 nm | 201.5 nm | 202.3 nm | 428.3 nm | – | Active | Active | 7640 nM | – |
| CC(C)=CCC/C(C)=C/CC/C(C)=C/CC/C=C(\C)CC/C=C(\C)CCCOC(=O)CCCSSCCCC(=O)O[C@H]1[C@@H](C)CCC[C@H]2O[C@H]2C[C@@H](/C(C)=C/c2csc(C)n2)OC(=O)C[C@H](O)C(C)(C)C(=O)[C@@H]1C | 1300 nM | 58% | 191.1 nm | 500 nM | 165.1 nm | 201.5 nm | – | 312.9 nm | 212.2 nm | 235.5 nm | 207.7 nm | 197.8 nm | – | Active | Active | > 5000 nM | – |
| CC(=O)O[C@H]1C(=O)[C@@]2(C)[C@H]([C@H](OC(=O)c3ccccc3)[C@]3(O)C[C@H](OC(=O)[C@H](O)[C@@H](NC(=O)c4ccccc4)c4ccccc4)C(C)=C1C3(C)C)[C@]1(OC(C)=O)CO[C@@H]1C[C@@H]2O [PACLITAXEL] | – | – | – | – | – | – | – | – | – | – | – | – | – | Active | Active | 82 nM | Active |
| COc1cc([C@@H]2c3cc4c(cc3[C@H](O)[C@H]3COC(=O)[C@H]23)OCO4)cc(OC)c1OC [PODOFILOX] | 0.1 nM | – | – | 0.4 nM | – | – | – | – | – | – | – | – | – | Active | Active | 59 nM | – |
| CC[C@@]1(OC(=O)CCCCCCCCC(=O)OCCC/C(C)=C/CC/C(C)=C/CC/C=C(\C)CC/C=C(\C)CCC=C(C)C)C(=O)OCc2c1cc1n(c2=O)Cc2cc3ccccc3nc2-1 | 10500 nM | 85% | 172.4 nm | 20100 nM | 160.2 nm | 275.9 nm | Stable | 461.1 nm | 242.9 nm | 201.5 nm | 202.3 nm | 375.4 nm | – | – | – | – | – |
| CC(C)=CCC/C(C)=C/CC/C(C)=C/CC/C=C(\C)CC/C=C(\C)CCCOC(=O)CCCCCCCCC(=O)O[C@H]1[C@@H](C)CCC[C@H]2O[C@H]2C[C@@H](/C(C)=C/c2csc(C)n2)OC(=O)C[C@H](O)C(C)(C)C(=O)[C@@H]1C | 40200 nM | 70% | 142.9 nm | 45100 nM | 125.3 nm | 206 nm | Stable | 502.4 nm | 312.2 nm | 212.9 nm | 351.1 nm | 203.2 nm | – | – | – | – | – |
